# According to ChEMBL document CHEMBL4354866, “TREK Channel Family Activator with a Well-Defined Structure-Activation Relationship for Pain and Neurogenic Inflammation” (J Med Chem, 2020):
# pEC50: −log10 of the molar value. Calls of active or inactive are those of the source. No cut-off for these calls is given here.
# Tests used:
# [1] = test system: Mus musculus; assay: (§1) Analgesic activity in cerulein-induced mouse model of acute pancreatitis assessed as reduction in pancreatic edema at 10 mg/kg, ip administered at 2 hrs interval for 10 hrs starting from post-first cerulein challenge and measured 12 hrs post-first cerulein challenge by H and E staining based histopathological analysis; type: functional, organism-based
# How it was run: (§2)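 Cerulein pancreatitis: 7 hourly i.p. injections of 50 µg/kg; 10 mg/kg compound i.p. at 2, 4, 6, 8 and 10 h. Mice killed at 12 h and pancreas harvested for MPO activity and H&E histology. Ten random fields per slide scored blind by two observers for edema, inflammatory infiltration and acinar necrosis; n = 6.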
# [2] = target: T1, Potassium channel subfamily K member 2 (Homo sapiens) (UniProt O95069); assay: Activation of recombinant human TREK1 expressed in HEK293T cells assessed as increase in K+ current amplitude measured after compound washout by whole cell voltage clamp electrophysiological analysis; type: cell-based
# T1 sequence (whole entry): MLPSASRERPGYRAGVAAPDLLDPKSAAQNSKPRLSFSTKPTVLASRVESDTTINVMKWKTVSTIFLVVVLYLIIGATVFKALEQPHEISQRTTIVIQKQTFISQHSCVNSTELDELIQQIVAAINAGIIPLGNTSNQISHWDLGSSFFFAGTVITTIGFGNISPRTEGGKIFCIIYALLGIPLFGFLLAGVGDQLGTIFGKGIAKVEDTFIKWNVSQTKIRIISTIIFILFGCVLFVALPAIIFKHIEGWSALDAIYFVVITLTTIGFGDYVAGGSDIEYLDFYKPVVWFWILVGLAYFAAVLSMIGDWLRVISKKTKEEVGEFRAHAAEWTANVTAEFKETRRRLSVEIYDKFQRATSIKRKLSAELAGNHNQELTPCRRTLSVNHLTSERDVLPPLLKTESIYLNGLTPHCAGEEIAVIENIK
# How it was run: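 HEK-293T cells expressing human TREK-1, whole-cell clamp. Current recorded during extracellular compound application and again after washout.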
# [3] = target: Potassium channel subfamily K member 2 (Homo sapiens, UniProt O95069, T156A); assay: Activation of recombinant human TREK1 T156A mutant expressed in HEK293T cells assessed as increase in K+ current amplitude by whole cell voltage clamp electrophysiological analysis; type: cell-based
# Sequence of Potassium channel subfamily K member 2 (Homo sapiens, UniProt O95069, T156A) (O95069 whole entry T156A): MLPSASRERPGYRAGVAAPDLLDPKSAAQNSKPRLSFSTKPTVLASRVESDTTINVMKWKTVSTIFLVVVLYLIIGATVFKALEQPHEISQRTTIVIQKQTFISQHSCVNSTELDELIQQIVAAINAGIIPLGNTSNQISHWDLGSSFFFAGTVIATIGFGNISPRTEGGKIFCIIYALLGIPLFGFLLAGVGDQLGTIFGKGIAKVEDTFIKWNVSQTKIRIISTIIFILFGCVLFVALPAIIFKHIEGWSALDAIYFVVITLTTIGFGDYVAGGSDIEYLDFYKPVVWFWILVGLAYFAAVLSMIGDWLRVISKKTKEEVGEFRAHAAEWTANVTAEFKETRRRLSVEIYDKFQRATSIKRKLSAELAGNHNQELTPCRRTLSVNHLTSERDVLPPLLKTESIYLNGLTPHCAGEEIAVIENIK
# How it was run: (§3)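 Transiently transfected HEK-293T cells, whole-cell voltage clamp. Held at -60 mV, 500-ms ramp -120 to +60 mV. Pipette (mM) 140 KCl, 5 EGTA, 10 HEPES, pH 7.4; external 145 NaCl, 4 KCl, pH 7.3. Compound diluted from 10 mM DMSO stock and applied extracellularly. Current increase over control fitted to concentration–response curves for EC50.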
# [4] = target: T1, Potassium channel subfamily K member 2 (Homo sapiens); assay: Activation of recombinant human TREK1 expressed in HEK293T cells assessed as increase in probability of open channel by outside-out patch electrophysiological analysis; type: cell-based
# How it was run: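 Outside-out patches from HEK-293T cells transfected with human TREK-1 (pEGFP-N1). Pipettes 7–15 MΩ. Open probability measured at -60 and +60 mV. Conductance taken as first open-state current amplitude divided by voltage at ±60 mV.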
# [5] = target: T2, TREK-2 two-pore-domain K+ channel (Mus musculus, UniProt Q3LS20); assay: Activation of recombinant mouse TREK2 expressed in HEK293T cells assessed as increase in K+ current amplitude by whole cell voltage clamp electrophysiological analysis; type: cell-based; how it was run: as §3
# T2 sequence (Q3LS20 whole entry): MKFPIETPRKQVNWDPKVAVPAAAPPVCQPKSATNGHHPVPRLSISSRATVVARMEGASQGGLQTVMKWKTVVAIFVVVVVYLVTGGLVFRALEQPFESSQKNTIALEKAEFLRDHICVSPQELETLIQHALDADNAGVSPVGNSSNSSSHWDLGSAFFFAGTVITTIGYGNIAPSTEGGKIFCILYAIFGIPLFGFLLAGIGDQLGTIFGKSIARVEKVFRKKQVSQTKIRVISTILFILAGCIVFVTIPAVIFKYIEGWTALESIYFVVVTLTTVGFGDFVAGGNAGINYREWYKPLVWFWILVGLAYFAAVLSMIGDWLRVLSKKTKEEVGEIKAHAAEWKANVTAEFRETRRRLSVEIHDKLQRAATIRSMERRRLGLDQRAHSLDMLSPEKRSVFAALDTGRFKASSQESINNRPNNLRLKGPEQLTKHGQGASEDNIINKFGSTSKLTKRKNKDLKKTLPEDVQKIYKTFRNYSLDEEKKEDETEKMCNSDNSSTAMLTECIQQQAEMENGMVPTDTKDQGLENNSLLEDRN
# [6] = target: T1, Potassium channel subfamily K member 2 (Homo sapiens); assay: Activation of recombinant human TREK1 expressed in HEK293T cells assessed as change in probability of open channel by inside-out patch electrophysiological analysis; type: cell-based
# How it was run: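 Inside-out patches from HEK-293T cells expressing human TREK-1 (pEGFP-N1), 10 μM compound. Conductance taken as first open-state amplitude over voltage at -60 or +60 mV.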
# [7] = target: Potassium channel subfamily K member 2 (Homo sapiens, UniProt O95069, G275C); assay: Activation of recombinant human TREK1 G275C mutant expressed in HEK293T cells assessed as increase in K+ current amplitude by whole cell voltage clamp electrophysiological analysis; type: cell-based
# Sequence of Potassium channel subfamily K member 2 (Homo sapiens, UniProt O95069, G275C) (O95069 whole entry G275C): as the sequence (O95069 whole entry T156A) above, with A156T, G275C counted along it
# How it was run: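 Human TREK-1 G275C expressed in HEK-293T, whole-cell ramp recordings. Tested with or without MTSET, 1 mM final, diluted from 0.5 M DMSO stock within 120 s of application. Concentration–response curves for EC50, n = 5–19; 10 μM single-point comparison by one-way ANOVA with Tukey test.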
# [8] = test system: Mus musculus; assay: as §1, with “necrosis” for “edema”; type: functional, organism-based; how it was run: as §2
# [9] = Drug uptake in BALB/c mouse plasma at 5 mg/kg, ip administered as single dose by LC-MS/MS analysis; type: ADME, organism-based; conditions: in vivo
# How it was run: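 BALB/c mice (n = 6) given a single 5 mg/kg i.p. dose as a 0.5 mg/ml solution in 5% DMSO/5% Tween 80/90% saline. Plasma sampled at 0.083–8 h. Concentrations measured by LC-MS/MS against spiked standard curves; AUC, Tmax, Cmax and T1/2 calculated by non-compartmental analysis of mean concentrations.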
structure (smiles),measurement,setting,value
Cc1ccc2nc(-c3ccc(NC(=O)[C@@H]4CC[C@H](C(=O)O)C4)cc3)sc2c1,Activity,[1],Active
same,Activity,[2],inactive
same,pEC50,[3],5.12
same,Activity,[4],Active
same,pEC50,[5],4.95
same,Activity,[6],inactive
same,pEC50,[7],4.82
same,Activity,[8],Active
same,Drug uptake,[9],Active
